From ChEMBL document CHEMBL4425098, “Thiolactomycin-Based Inhibitors of Bacterial β-Ketoacyl-ACP Synthases with in Vivo Activity” (J Med Chem, 2016)
pKi: −log10 of the molar value.

Assay: Binding affinity to Mycobacterium tuberculosis FabB C171Q mutant expressed in Mycobacterium smegmatis MC2 155 by intrinsic tryptophan fluorescence quenching-based fluorimetric method
Procedure, shortened: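 Kd by quenching of intrinsic tryptophan fluorescence (excitation 280 nm, emission 337 nm). Inhibitor stocks in DMSO or buffer were titrated into 1 μM His-tag-purified enzyme in 50 mM Tris-HCl, 150 mM NaCl, 1 mM DTT, pH 8.5. mtFabB was expressed in M. smegmatis MC²155; saFabF was expressed in E. coli BL21(DE3) pLysS.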

With `C=C/C(C)=C/[C@@]1(C)SC(=O)C(C)=C1O` [THIOLACTOMYCIN] as the compound, how does the pKi read?
Its pKi is 3.76.

With `C=C/C(C)=C/[C@@]1(C)SC(=O)C=C1OCC(=O)NCCN=[N+]=[N-]` as the compound, how does the pKi read?
The pKi was less than 3.70.

With `C=C/C(C)=C/[C@@]1(C)SC(=O)C=C1OCC(=O)NCCNC(=O)OC(C)(C)C` as the compound, how does the pKi read?
Its pKi is less than 3.70.
